These results are taken from publication PMC11062432 (The Plant Cell, 2023).

The test system of one assay is root growth. Particulars: overexpression or application of the peptide; ref Matos et al. 2008; Li et al. 2022; cited from earlier work.
The subject of assay [1] is plasma membrane H^+-ATPase2. Particulars: roots; ref Haruta et al. 2014; cited from earlier work.
In the next assay the test system is ANX1. The experiment in a line: Pull-down assay, ANX1 ectodomain. The class given is binding, Arabidopsis thaliana. Particulars: Flag-tagged ectodomain, His-tagged ZmRALFs. An outline of the steps:
(§1)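 FLAG-tagged Arabidopsis receptor ectodomains (from earlier work) were mixed with maize RALF mature peptides. The peptides were TrxA-His fusions expressed in E. coli BL21 (1 mm IPTG, 30 °C, 3–4 h), Ni-NTA-purified and desalted. The mix sat in 20 mm Tris pH 7.5, 1% CA630, rotating at 4 °C for 2 h. Ni-NTA beads were then added for 2 h more, followed by 5 washes. Read-out: SDS-PAGE and Western blot, anti-His and anti-FLAG.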

For another assay, the system named is ANX2. The experiment in a line: Pull-down assay, ANX2 ectodomain. In kind it is binding, Arabidopsis thaliana. Particulars: Flag-tagged ectodomain, His-tagged ZmRALFs. Put shortly:
as §1

A further assay has as its system BUPS1. The assay can be described thus: Pull-down assay, BUPS1 ectodomain. Conditions: Flag-tagged ectodomain, His-tagged ZmRALFs. In kind it is binding, Arabidopsis thaliana. Put shortly:
as §1

Another assay deals with BUPS2. The experiment in a line: Pull-down assay, BUPS2 ectodomain. In kind it is binding, Arabidopsis thaliana. Conditions: Flag-tagged ectodomain, His-tagged ZmRALFs. Put shortly: as §1
A further assay concerns CrRLK1Ls. The experiment in a line: Interaction of RALFs with CrRLK1Ls, overall. In kind it is binding. Conditions: discussion summary.
In a further assay the test system is ZmLLG1. The assay can be described thus: Pull-down assay, ZmLLG1. In kind it is binding, Zea mays. Conditions: MBP-tagged LLG, His-tagged RALFs. Put shortly:
(§2)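 MBP-tagged maize partners were expressed in E. coli BL21 (0.1–0.5 mm IPTG, 30 °C, 3–4 h), amylose-purified, eluted with maltose and desalted. Partners: LLGs without signal peptide, PEX2 N-terminal LRR domain, PEX4. Each was incubated with His-tagged maize RALFs in 20 mm Tris pH 7.5, 1% CA630 at 4 °C for 2 h, then Ni-NTA pull-down for 2 h and 5 washes. Read-out: SDS-PAGE and Western blot, anti-His and anti-MBP.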

In the next assay the test system is ZmLLG2. The assay can be described thus: Pull-down assay, ZmLLG2. The class given is binding, Zea mays. Conditions: MBP-tagged LLG, His-tagged RALFs. Put shortly: as §2
In another assay the test system is ZmPEX2. The experiment in a line: Pull-down assay, LRR domain of ZmPEX2. The class given is binding, Zea mays. Conditions: MBP-tagged N-terminal LRR domain of ZmPEX2, ZmRALFs. Put shortly:
as §2

Another assay concerns ZmPEX4. The assay can be described thus: Pull-down assay, full-length ZmPEX4. Particulars: MBP-tagged full-length ZmPEX4, ZmRALFs. In kind it is binding, Zea mays. An outline of the steps: as §2
For assay [2], the target named is 6xHis-ZmRALF3 (predicted mature peptide, pET53-DEST, refolded) (maize (Zea mays)). The assay can be described thus: MST.
Assay [3] deals with 6xHis-ZmRALF1 (predicted mature peptide, pET53-DEST, refolded) (maize (Zea mays)). The assay can be described thus: MST.
The target in assay [4] is 6xHis-ZmRALF2 (predicted mature peptide, pET53-DEST, refolded) (maize (Zea mays)). The assay can be described thus: MST.

pKd: −log10 of the molar value. Bridge positions count the residues as written; N and C are the ends. Ends that are not written are not given here.

Turning to “AtRALF1: Clade IA Arabidopsis RALF (ATTKYISYQSLKRNSVPCSRRGASYYNCQNGAQANPYSRGCSKIARCRS; not fully specified; ends and bridges not checked; UniProt Q9SRY3 72-120, looked up)”, in the assay with root growth, the “effect on root growth” value is given as “inhibited rapid root growth”. The “effect on H^+-ATPase2 via FER” value in assay [1] is given as “inhibition of plasma membrane H^+-ATPase2 explaining extracellular alkalinization”.
Regarding “MARLALVAAVVLCLLLATGPQGAISAEGMVSFDNLISCKVLGNCDKNLGPEASRPGKPANDYTRGCNPITGCRG (disulfide (positions not given here)) [ZmRALF1]”, the interaction in pull-down result was “did not interact with Arabidopsis CrRLK1Ls” in the assay with ANX1, “did not interact with Arabidopsis CrRLK1Ls” in the assay with ANX2, “did not interact with Arabidopsis CrRLK1Ls” with BUPS1 and “very weak interaction” in the assay with BUPS2. In the assay on CrRLK1Ls, the “interaction with CrRLK1Ls in words” value was “very low (almost unspecific) binding”.
Take “MARLGAGAVLALLVAVAAVAAFLAVPASAKSGELSAMGLLAAKGGSGAGPQKCSGAVGECDVDEAEELGLSGGGLGSDDAVRRTLAQRKPTNRYISYAALRADQVPCNKRGRSYYSNCEAQKAANPYRRGCSAITRCARNMN (disulfide (positions not given here)) [ZmRALF2]”: the interaction in pull-down result is “interacted more strongly with ANX1/2 and BUPS1/2 compared with ZmRALF3” in the assay on ANX1; “interacted more strongly with ANX1/2 and BUPS1/2 compared with ZmRALF3” in the assay with ANX2; “interacted more strongly with ANX1/2 and BUPS1/2 compared with ZmRALF3” in the assay on BUPS1; “interacted more strongly with ANX1/2 and BUPS1/2 compared with ZmRALF3” in the assay on BUPS2; “interacted with ZmLLG1/2” in the assay on ZmLLG1; “interacted with ZmLLG1/2” with ZmLLG2. The interaction in pull-down entry in the assay on ZmPEX2 and with ZmPEX4 was “interacted with both ZmPEX proteins” throughout.
On to “MARLGAGAVLTLLLAVAAAAAFLAVPASAKVGDLSAVEFVAARGSSIPGQRSSKCSGAVGECGVDEEEELGLSGGGGIGAGDALRRTLAQRKPTNRYISYAALRADQVPCNKRGRSYYTNCAAQTAANPYRRGCSAITRCARSMN (disulfide (positions not given here)) [ZmRALF3]”, for which the interaction in pull-down result is on record as “interacted with ZmLLG1/2” with ZmLLG1, “interacted with ZmLLG1/2” in the assay with ZmLLG2, “interacted with both ZmPEX proteins” with ZmPEX2 and “interacted with both ZmPEX proteins” with ZmPEX4.
For “MBP-tagged ectodomain of ZmFERL1 (domain or fragment)”, the pKd in assay [2] was 5.76.
For “MGEAKLNNVTVLLVALLLLSSGVQDAAAMPGTLNYDAIVADEPNGKNKDLYRPVANANKYTRGCEPIERCRGAR (disulfide 64-70 (inferred)) [ZmRALF5]”, the interaction in pull-down result with ANX1, with ANX2 and in the assay on BUPS1 was “did not interact with Arabidopsis CrRLK1Ls” in each case.
On to “ZmFERL7 ectodomain as used in MST (tag not told: MBP or GST construct) (domain or fragment)”, for which the pKd in assay [3] is 5.45; in [4] it was 6.21.
As for “ZmFERL9 ectodomain as used in MST (tag not told: MBP or GST construct) (domain or fragment)”, the pKd in assay [3] is 5.72; in assay [4], 6.26.
